From publication PMC6402190 (Clinical and Translational Science, 2017)
“Also recorded” adds a separate entry of the source. Like-named read-outs stand apart in the source and are kept apart here.

Assays:
[1] = Safety: treatment emergent adverse events, laboratory, vital signs, ECG; type: in vivo, human (healthy women); details: for Dose-dependent AEs or clinically significant findings in safety laboratory values, vital signs, ECG parameters: any of the dose groups
In short: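 Subjects were healthy women, aged 18–45 years, with BMI 18.0–28.0 kg/m². Part A gave single escalating i.v. doses (6 active, 2 placebo per cohort). Part B gave 240 mg i.v. on day 1 and once daily on days 8–14 (8 active, 4 placebo). AEs were categorized by nature, frequency, duration, severity, investigator-assessed causality and dose-dependence. Clinical laboratory, blood pressure, heart rate and 12-lead/Holter ECG were also recorded. Summaries are descriptive.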

[2] = Local tolerability: ultrasound of the arm veins; type: in vivo, human (healthy women)
In short: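 Arm veins were examined by ultrasound in healthy women. In the multiple-dose phase of part B, subjects had once-daily 30-min i.v. infusions of 240 mg test compound or placebo on days 8–14. Scans were done at readmission on day 7 and predose on days 9–14. After the day-14 dose they were repeated at 24, 48 and 72 h and at the final exam.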

[3] = Local tolerability: VAS assessment of pain at infusion site; type: in vivo, human (healthy women)
In short: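 Healthy women, aged 18–45 years, received single i.v. doses of HPβCD-formulated test compound (60-min infusion in 0.9% saline) or placebo. Pain was self-rated on a 100-mm line (0 = no pain, 100 = unbearable). Read-outs were maximum increase from baseline and area under the VAS-time curve.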

[4] = Local tolerability: Visual Infusion Phlebitis; type: in vivo, human (healthy women)
In short: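 The investigator scored the infusion site on the Visual Infusion Phlebitis scale, from 0 (no signs) to 5 (advanced thrombophlebitis). Subjects were healthy women given a single i.v. infusion of test compound or placebo. Scoring was done on day 1 predose after catheter placement, at 0.5, 1, 2, 3, 4, 6, 8, 12, 24, 48 and 72 h postdose, and at the post-trial exam.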

[5] = type: in vivo, human (healthy women)
[6] = part A, letermovir total (N=30)
[7] = part B, multiple-dose letermovir
[8] = part A, single dose 120 mg (N=6)
[9] = part A, single dose 120 mg (N=6), listed as letermovir
[10] = part A, single dose 240 mg (N=6)
[11] = part A, single dose 480 mg (N=6)
[12] = part A, single dose 720 mg (N=6)
[13] = part A, single dose 960 mg (N=6)
[14] = part A, single dose, letermovir total (N=30)
[15] = part B, multiple dose 240 mg (No. 5)
[16] = part B, multiple dose 240 mg (No. 6)
[17] = part B, single dose 240 mg (N=8)
[18] = part A, single 120 mg i.v., 30-min infusion, N=6, mean ± SD
[19] = part A, single 240 mg i.v., 30-min infusion, N=6, mean ± SD
[20] = part A, single 480 mg i.v., 60-min infusion, N=6, mean ± SD
[21] = part A, single 720 mg i.v., 60-min infusion, N=6, mean ± SD
[22] = part A, single 960 mg i.v., 60-min infusion, N=6, mean ± SD
[23] = part B, single 240 mg i.v. day 1, 30-min infusion, N=8, mean ± SD

Structure (SMILES): COc1cccc(N2CCN(C3=Nc4c(F)cccc4[C@H](CC(=O)O)N3c3cc(C(F)(F)F)ccc3OC)CC2)c1 [Letermovir]
- Dose-dependent AEs or clinically significant findings in safety laboratory values, vital signs, ECG parameters [1]: No clinically significant findings
- Dose-dependent AEs or clinically significant findings in safety laboratory values, vital signs, ECG parameters ([1]; listed as letermovir): No dose‐dependent AEs or clinically significant findings
- Subjects with mild or moderate TEAEs ([1]; part A): 17 subjects
- TEAE Vessel puncture site hematoma [1, 6]: 2 No. of subjects
- TEAE Vessel puncture site pain [1, 6]: 4 No. of subjects
- TEAE Vessel puncture site reaction [1, 6]: 2 No. of subjects
- Treatment-related AE headache ([1]; part A, single-dose letermovir): 2 subjects
- Treatment-related AE nausea ([1]; part A, single-dose letermovir): 2 subjects
- Treatment-related AE vomiting ([1]; part A, single-dose letermovir): 2 subjects
- Subjects reporting TEAEs ([1]; part A, single-dose letermovir (18/30)): 60%
- Subjects reporting AEs possibly or probably related to treatment ([1]; part A, single-dose letermovir (eight subjects)): 26.7%
- Subjects with mild or moderate TEAEs ([1]; part B): 6 subjects
- Subjects reporting TEAEs ([1]; part B, letermovir (6/8)): 75%
- Subjects with treatment-related AEs [1, 7]: five
- Treatment-related AE dizziness [1, 7]: 2 subjects
- Treatment-related AE headache [1, 7]: 2 subjects
- General tolerability ([1]; single doses up to 960 mg and multiple once-daily 240 mg i.v.): generally safe and well tolerated
- Discontinuations due to AEs ([1]; throughout the study): no discontinuations due to AEs
- Ultrasound finding in infusion site arm ([2]; part A, one subject in letermovir-treated group, at follow-up): NCS abnormal finding
- Ultrasound finding in infusion site arm ([2]; part B): no abnormal findings
- AUC (increase from baseline) of VAS-time curve, Mean (SD) [3, 8]: 2.74 (6.55) h*mm VAS
- AUC (increase from baseline) of VAS-time curve, Median [3, 8]: 0.00 h*mm VAS
- AUC (increase from baseline) of VAS-time curve, Range [3, 8]: 0.00–16.10 h*mm VAS
- VAS maximum increase from baseline, Mean (SD) [3, 8]: 1.17 (2.40) mm VAS
- VAS maximum increase from baseline, Median [3, 8]: 0.00 mm VAS
- VAS maximum increase from baseline, Range [3, 8]: 0.00–6.00 mm VAS
- AUC (increase from baseline) of VAS-time curve, Mean (SD) [3, 9]: 2.74 h*mm VAS
- VAS maximum increase from baseline, Mean (SD) [3, 9]: 1.17 mm VAS
- AUC (increase from baseline) of VAS-time curve, Mean (SD) [3, 10]: 0.83 (0.61) h*mm VAS
- AUC (increase from baseline) of VAS-time curve, Median [3, 10]: 0.83 h*mm VAS
- AUC (increase from baseline) of VAS-time curve, Range [3, 10]: 0.00–1.67 h*mm VAS
- VAS maximum increase from baseline, Mean (SD) [3, 10]: 1.17 (0.75) mm VAS
- VAS maximum increase from baseline, Median [3, 10]: 1.00 mm VAS
- VAS maximum increase from baseline, Range [3, 10]: 0.00–2.00 mm VAS
- AUC (increase from baseline) of VAS-time curve, Mean (SD) [3, 11]: 0.24 (0.42) h*mm VAS
- AUC (increase from baseline) of VAS-time curve, Median [3, 11]: 0.00 h*mm VAS
- AUC (increase from baseline) of VAS-time curve, Range [3, 11]: 0.00–1.02 h*mm VAS
- VAS maximum increase from baseline, Mean (SD) [3, 11]: 0.5 (0.84) mm VAS
- VAS maximum increase from baseline, Median [3, 11]: 0.00 mm VAS
- VAS maximum increase from baseline, Range [3, 11]: 0.00–2.00 mm VAS
- AUC (increase from baseline) of VAS-time curve, Mean (SD) [3, 12]: 0.39 (0.95) h*mm VAS
- AUC (increase from baseline) of VAS-time curve, Median [3, 12]: 0.00 h*mm VAS
- AUC (increase from baseline) of VAS-time curve, Range [3, 12]: 0.00–2.33 h*mm VAS
- VAS maximum increase from baseline, Mean (SD) [3, 12]: 0.17 (0.41) mm VAS
- VAS maximum increase from baseline, Median [3, 12]: 0.00 mm VAS
- VAS maximum increase from baseline, Range [3, 12]: 0.00–1.00 mm VAS
- VAS maximum increase from baseline, Mean (SD) ([3]; part A, single dose 720 mg (N=6), listed as letermovir): 0.17 mm VAS
- AUC (increase from baseline) of VAS-time curve, Mean (SD) [3, 13]: 0.26 (0.64) h*mm VAS
- AUC (increase from baseline) of VAS-time curve, Median [3, 13]: 0.00 h*mm VAS
- AUC (increase from baseline) of VAS-time curve, Range [3, 13]: 0.00–1.57 h*mm VAS
- VAS maximum increase from baseline, Mean (SD) [3, 13]: 0.67 (1.63) mm VAS
- VAS maximum increase from baseline, Median [3, 13]: 0.00 mm VAS
- VAS maximum increase from baseline, Range [3, 13]: 0.00–4.00 mm VAS
- AUC (increase from baseline) of VAS-time curve, Mean (SD) [3, 14]: 0.89 (2.94) h*mm VAS
- AUC (increase from baseline) of VAS-time curve, Median [3, 14]: 0.00 h*mm VAS
- AUC (increase from baseline) of VAS-time curve, Range [3, 14]: 0.00–16.10 h*mm VAS
- VAS maximum increase from baseline, Mean (SD) [3, 14]: 0.73 (1.36) mm VAS
- VAS maximum increase from baseline, Median [3, 14]: 0.00 mm VAS
- VAS maximum increase from baseline, Range [3, 14]: 0.00–6.00 mm VAS
- VAS maximum increase from baseline, Mean (SD) ([3]; part A, single dose, letermovir total (N=30), listed as letermovir): 0.73 mm VAS
- AUC (increase from baseline) of VAS-time curve, Mean (SD) [3, 15]: 24.58 (30.23) h*mm VAS
- AUC (increase from baseline) of VAS-time curve, Median [3, 15]: 23.95 h*mm VAS
- AUC (increase from baseline) of VAS-time curve, Range [3, 15]: 0.00–74.33 h*mm VAS
- VAS maximum increase from baseline, Mean (SD) [3, 16]: 0.83 (0.41) mm VAS
- VAS maximum increase from baseline, Median [3, 16]: 1.00 mm VAS
- VAS maximum increase from baseline, Range [3, 16]: 0.00–1.00 mm VAS
- VAS maximum increase from baseline, Mean (SD) ([3]; part B, multiple dose 240 mg (No. 6), listed as letermovir): 0.83 mm VAS
- AUC (increase from baseline) of VAS-time curve, Mean (SD) [3, 17]: 0.00 h*mm VAS
- AUC (increase from baseline) of VAS-time curve, Median [3, 17]: 0.00 h*mm VAS
- AUC (increase from baseline) of VAS-time curve, Range [3, 17]: 0.00 h*mm VAS
- VAS maximum increase from baseline, Mean (SD) [3, 17]: 0.00 mm VAS
- VAS maximum increase from baseline, Median [3, 17]: 0.00 mm VAS
- VAS maximum increase from baseline, Range [3, 17]: 0.00 mm VAS
- VIP score ([4]; part A, one subject of 120 mg group, 4 h postinfusion, scale 0–5): 2
- VIP score ([4]; part A, one subject treated with 240 mg, 24 h postinfusion, scale 0–5): 1
- VIP score ([4]; part A, same subject of 120 mg group, 72 h postinfusion, scale 0–5): 1
- VIP score ([4]; part B, one letermovir-treated subject, predose day 14 until 72 h postdose): 1
- VIP score ([4]; part B, throughout the study, all participants except one): 0
- AUC(0-inf) ([5]; female, human, plasma, intravenous, 240 mg, AUC0–∞ after a single dose, part B, 240 mg single dose): 27500 ng·h/mL
- AUC ([5]; female, human, plasma, intravenous, 240 mg, AUCτ,ss, part B, 240 mg q.d., steady state): 33600 ng·h/mL
- Tmax ([5]; female, human, plasma, iv, 120 mg): 0.5 h
- Tmax ([5]; female, human, plasma, iv, 240 mg): 0.5 h
- Tmax ([5]; female, human, plasma, iv, 480 mg): 1 h
- Tmax ([5]; female, human, plasma, iv, 720 mg): 1 h
- Tmax ([5]; female, human, plasma, iv, 960 mg): 1 h
- AUC0–last/D [5, 18]: 0.11 ± 0.03 µg·h/mL/mg
- AUC0–∞/D [5, 18]: 0.11 ± 0.03 µg·h/mL/mg
- Cmax/D [5, 18]: 0.06 ± 0.01 µg/mL/mg
- AUC0–last/D [5, 19]: 0.14 ± 0.04 µg·h/mL/mg
- AUC0–∞/D [5, 19]: 0.14 ± 0.04 µg·h/mL/mg
- Cmax/D [5, 19]: 0.07 ± 0.01 µg/mL/mg
- AUC0–last/D [5, 20]: 0.22 ± 0.04 µg·h/mL/mg
- AUC0–∞/D [5, 20]: 0.22 ± 0.04 µg·h/mL/mg
- Cmax/D [5, 20]: 0.06 ± 0.01 µg/mL/mg
- AUC0–last/D [5, 21]: 0.23 ± 0.03 µg·h/mL/mg
- AUC0–∞/D [5, 21]: 0.23 ± 0.03 µg·h/mL/mg
- Cmax/D [5, 21]: 0.05 ± 0.00 µg/mL/mg
- AUC0–last/D [5, 22]: 0.26 ± 0.06 µg·h/mL/mg
- AUC0–∞/D [5, 22]: 0.26 ± 0.06 µg·h/mL/mg
- Cmax/D [5, 22]: 0.06 ± 0.01 µg/mL/mg
- Tmax ([5]; part B, 240 mg q.d. i.v. day 14, 30-min infusion, N=5, median (minimum-maximum)): 0.50 (0.50–0.50) h
- C0h (pre-dose analyte concentration) ([5]; part B, 240 mg q.d. i.v. day 14, N=5, mean ± SD): 193.2 ± 86.23 ng/mL
- AUC0–last/D [5, 23]: 0.12 ± 0.02 µg·h/mL/mg
- AUC0–∞/D [5, 23]: 0.13 ± 0.02 µg·h/mL/mg
- Cmax/D [5, 23]: 0.06 ± 0.01 µg/mL/mg
- Tmax ([5]; part B, single 240 mg i.v. day 1, 30-min infusion, N=8, median (minimum-maximum)): 0.50 (0.50–0.50) h
- Dose proportionality of Cmax ([5]; single i.v. doses 120–960 mg): dose‐proportional increase; also recorded: approximately proportionally to the dose
- Dose proportionality of total exposure AUC0–∞ (AUC0–last) ([5]; single i.v. doses 120–960 mg): slightly more‐than‐dose‐proportional increase; also recorded: more than dose proportional
- Increase in exposure on dose-doubling ([5]; single i.v. doses 120–960 mg): threefold
